Results from different studies.
Compare with care: the assays were run in different laboratories.
Target: Activated CDC42 kinase 1 (TNK2, Homo sapiens, UniProt Q07912)

The inhibition of `CC/C(=N\NC(=O)NCc1cccc(O)c1)c1ccc(O)c(C)c1O` is reported as -0.3% (enzyme activity; inhibitor; 0.1 µM).
With `Cc1ccc(NC(=O)c2ccc(C)c(C(F)(F)F)c2)cc1C#Cc1nn(C2CCC(O)CC2)c2ncnc(N)c12` (centres unmarked) the remaining signal was 4% (cell-free assay; 10 µM).
With `O=C1NC(=O)c2cc(Nc3ccc(F)cc3)c(Nc3ccc(F)cc3)cc21` the remaining signal was 93.2% (cell-free assay; 0.5 µM).
With `CN(C)C(=O)Cn1cc(-c2nc(C3(c4ccc(-c5cnc(N)nc5)cc4)CC3)no2)cn1` the remaining binding was 96% (cell-free assay; competition with immobilised ligand; 1 µM).
For `Cc1cc(NC(=O)c2cccc3cc(-c4cccc5[nH]nc(N)c45)ccc23)ccc1F`, the activity vs control was 107% (enzyme activity; inhibitor; 0.1 µM).
With `COc1ccc2cc(OCC3(C(=O)O)CN(C(=O)c4ccc(F)cc4)C3)ccc2c1` the remaining binding was 100% (cell-free assay; competition with immobilised ligand; 1 µM).
For `Cc1ccc(C(=O)NCc2ccsc2)cc1C#Cc1cn(C(C)C)c2ncnc(N)c12`, the activity vs control was 19% (enzyme activity; inhibitor; 1 µM).
For `CO[C@@H](C)c1c(Nc2ccc([C@H](N(C)C(=O)C3CCS(=O)(=O)CC3)C(F)(F)F)cc2)cnc2cc(Cl)nn12`, the remaining binding was 100% (cell-free assay; competition with immobilised ligand; 1 µM).
`c1ccc(CNc2nc(N3CCOc4ccccc43)nc3c2CCCC3)cc1` has an inhibition of -11.3% (target engagement in cells; inhibitor; chemoproteomics; 20 mM).
`CCCOc1ccc(OC)c(F)c1C(=O)c1ccc(C(=O)N[C@@H]2CNC[C@H]2NC(=O)c2ccc3[nH]ncc3c2)cc1` gave a remaining activity of 92% (enzyme activity; inhibitor; 10 µM).
`CNC(=O)c1ccc(Nc2ncc(C(F)(F)F)c(NCc3nccnc3N(C)S(C)(=O)=O)n2)cc1` has a remaining binding of 100% (cell-free assay; competition with immobilised ligand; 0.1 µM).
`CC(C)(C)c1nc2c(s1)c1nc(N)ncc1c1ccc(NS(=O)(=O)c3c(F)cccc3F)c(F)c12` has a remaining activity of 75% (enzyme activity; inhibitor; radiometric; 1 µM).
The remaining signal of `O=C1Nc2ccc(Cl)cc2C1=Cc1cc(Cl)c(O)c(Cl)c1` is reported as 32.4% (cell-free assay; 0.5 µM).
With `O=C(Nc1cnn(-c2csc(C(=O)NC3COC3)c2)c1)Nc1c(F)cccc1Cl` the remaining activity was 94.6% (enzyme activity; inhibitor; 5 µM).
The remaining activity of `Cc1cnc(NC2CCOCC2)nc1-n1cnc(C(=O)NC(CN)c2cc(F)cc(Cl)c2)c1` (centres unmarked) is reported as 110% (enzyme activity; inhibitor; radiometric; 1 µM).
`COc1cc2nccc(Oc3ccc(NC(=O)c4c5n(n(-c6ccc(F)cc6)c4=O)CCCC5)cc3)c2cc1OC` has an inhibition of 6% (enzyme activity; inhibitor; 0.1 µM).
The remaining binding of `CCCOc1ccc([C@H]2[C@H](C(=O)O)[C@@H](c3ccc4c(c3)OCO4)CN2CC(=O)Nc2c(CC)cccc2CC)cc1` is reported as 100% (cell-free assay; competition with immobilised ligand; 1 µM).
